Assay outcomes (PubChem BioAssay)
dFosB activator: enhances mouse delta FosB homodimer DNA binding | purified delta FosB, TAMRA-CDK5 oligo fluorescence polarization; percent of positive-control signal above neutral wells | AID 493131 | 0.99% of 340,000 active | activation, % at 25 µM | P13346;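 active = mean activation above about 17%, with every replicate also reaching it, limit read from the data, passing the limit was not always enough; inconclusive = only one of the two conditions met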
Target sequence (P13346 whole entry, looked up): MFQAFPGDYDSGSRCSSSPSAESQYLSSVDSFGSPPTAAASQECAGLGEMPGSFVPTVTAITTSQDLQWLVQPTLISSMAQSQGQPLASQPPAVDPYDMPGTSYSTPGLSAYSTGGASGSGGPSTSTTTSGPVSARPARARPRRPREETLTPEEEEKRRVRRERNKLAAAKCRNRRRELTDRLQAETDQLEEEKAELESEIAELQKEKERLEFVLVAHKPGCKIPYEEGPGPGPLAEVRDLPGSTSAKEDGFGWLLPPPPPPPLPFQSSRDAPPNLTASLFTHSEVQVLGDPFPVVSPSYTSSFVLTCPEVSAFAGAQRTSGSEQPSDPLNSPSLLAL
RAD54 branch: RAD54 (human) branch migration inhibition; RAD54 Holliday junction branch migration, FAM/BHQ fluorescence; inhibition, % at 10.4 µM; 0.14% of 360,000 active; AID 602329;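 active = mean normalized replicate activity at least 40 and at least half of replicates scoring 40 or more; inconclusive = only one of the two criteria met; inactive = mean below 40 and under half of replicates reaching 40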;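 note: 0% = median of neutral control wells and 100% = median of positive control wells; inhibitors cause a drop in the FAM fluorescence signal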
S100A4 MyoIIA: inhibitors of human S100A4 binding to myosin IIA peptide; P26447; S100A4/TAMRA-MyoIIA peptide fluorescence polarization; inhibition, % at 10.7 µM; 0.14% of 360,000 active; AID 652163;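 active = mean inhibition of at least 70% across replicates, with every replicate also reaching that level; inconclusive = mean inhibition reaches 70% but some replicates fall short; inactive = mean inhibition below 70%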
Target sequence (P26447 whole entry, looked up): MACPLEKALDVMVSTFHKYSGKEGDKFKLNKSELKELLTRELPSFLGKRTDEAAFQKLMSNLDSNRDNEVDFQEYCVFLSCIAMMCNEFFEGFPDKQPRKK
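Test system: S100A4 monomer protein; Medium: HEPES pH 7.2 with CaCl2, KCl, NaCl, DTT, Triton; Probe or stimulus: TAMRA-labelled myosin IIA heavy-chain peptide probe, 5 nM; Doses: one dose per compound; Times: polarization read 5 min after assay mix addition, stable 5–60 min; Benchmarks: neutral control DMSO, positive control TFP.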
MLL AF4-AF9 inh: blocks AF4 peptide binding to human AF9 | 0.47% of 350,000 active | AID 651704 | inhibition, % at 10 µM | AlphaScreen, biotin-AF4 peptide binding to FLAG-AF9;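 active = every replicate reaching a set inhibition limit, whatever the replicate mean, cut at about 25% in these data; inconclusive = mean inhibition reaches that limit but some replicates miss it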;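 note: 0% = plate neutral control median and 100% = total signal loss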
RAD52 anneal inh: inhibitors of human RAD52 DNA annealing | P43351 | recombinant RAD52 DNA annealing, FRET fluorescence | inhibition, % at 18.7 µM | 0.46% of 360,000 active | AID 651710;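 active = every replicate showing at least 50% inhibition; inconclusive = mean inhibition at least 50% but not in every replicate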
AlphaScreen intf: counter-screen: AlphaScreen signal interference | shares compounds with MLL AF4-AF9 inh | signal luminescence | 45% of 530 active | AID 720494 | AC50, µM (doses to about 12 µM), for inactives: at the highest dose activity change, negative = inhibition; cut-off not given, nearly all actives have AC50 up to about 14 µM
The depositor's hits bear a star; i = inactive; ? = inconclusive; / = no result shown; ! = repeats disagree. Shown are actives, neighbours in structure and some others; about 1.5% of the full set was active somewhere.

SMILES	dFosB activator	RAD54 branch	S100A4 MyoIIA	MLL AF4-AF9 inh	RAD52 anneal inh	AlphaScreen intf
CC[n+]1c(/C=C/c2ccc(N(C)C)cc2)ccc2ccccc21	53*	/	-23	50*	20	5.8µM*
COc1cc(C2CC(=O)Oc3c(C(CCN4CCOCC4)c4ccc(N(C)C)cc4)c(OC)cc(OC)c32)cc(OC)c1OC (stereo unspecified)	-5	-12	-1	40*	-5	11µM*
COc1ccccc1N1CCN(/N=C/c2cccc(Cl)c2)CC1	3	0	0	27*	1	-26%
CN(C)CC(=O)Nc1ccc2c(c1)[C@H]1C[C@@H](CC(=O)NCc3cccnc3)O[C@H](CO)[C@H]1O2	/	3	-4	0	-6	/
O=C(/C=C/c1cn(-c2ccccc2)nc1-c1ccccc1)Nc1ccc(C(=O)O)cc1	-52	1	-3	4	8	/
C[C@@H]1CN([C@H](C)CO)C(=O)c2cc(-c3ccc(F)cc3)cnc2O[C@H]1CN(C)C(=O)Cc1ccccc1	/	-15	22	-2	8	/
COc1cccc2c(N/N=C/c3ccc(O)c(O)c3)cc(C)nc12	2	-1	-3	3	-27	/
CC(=O)OCC(=O)C1CCC2C3CC=C4CC(O)CCC4(C)C3CCC12C (stereo unspecified)	1	0	2	-2	-4	/
O=C(C1CCCC1)N1C[C@@H]2N[C@H](C1)C2c1ccc(-c2ccccc2F)cc1 (stereo partly specified)	/	/	-3	-3	-22	/
Cc1ccc(C)c(OCC(=O)NCCNC(=O)COc2cc(C)ccc2C)c1	-7	6	/	/	/	/
COc1ccc2c3c(n(C)c2c1)[C@H](CO)N(C(=O)C1CC1)CC31CCN(C(=O)C2CCOCC2)CC1	/	/	10	-1	10	/
c1ccc2c(c1)nc(Nc1ccc(N3CCCCC3)cc1)c1nncn12	-26	/	-6	36*	0	-16%
COC(=O)C1=C[C@@H](C(=O)OC)[C@@H]2C3=C(C(=O)C2(C)C)[C@H](c2ccccc2)[C@@H]2C(=O)N(C)C(=O)[C@@H]2[C@@H]3C1	-4	3	16	?	-21	16%
CC(=O)c1ccc(Nc2cc(C)nc3c(C)cc(C)cc23)cc1	-18	/	-4	0	-26	/
CC(C)CC#Cc1ccc2c(c1)O[C@H](CN(C)Cc1cccc(F)c1)[C@@H](C)CN([C@H](C)CO)S2(=O)=O	/	-7	9	-1	0	/
O=c1c2ccccc2nc(/C=C/c2cccnc2)n1Cc1ccccc1	-9	/	-13	39*	-53	-20%
Cc1cc(C(=O)N/N=C/c2c(CO)cnc(C)c2O)c2ccccc2n1	-3	-2	17	1	-16	/
O=C(CSc1nc2ccccc2[nH]1)NC1CCCc2ccccc21 (stereo unspecified)	-14	/	3	0	-4	/
CCC1CCCCN1C(=S)NN=C(C)c1ccccn1 (stereo unspecified)	/	/	-5	37*	-86	7.4µM*
COc1cc(OC)c2c(-c3ccccc3)cc(=O)oc2c1C(CCN1CCCC(C)C1)c1ccc(N(C)C)cc1 (stereo unspecified)	1	18	3	67*	32	3µM*
COc1ccc(/C=N/N2CCN(c3ccccc3OC)CC2)cc1Br	-1	-1	-1	27*	-2	-20%
COc1ccc(C(CCNCc2ccc(N(C)C)cc2)C(C)C)cc1 (stereo unspecified)	5	/	-2	41*	7	11µM*
Oc1c(C(c2ccccc2Cl)N2CCCC2)ccc2cccnc12 (stereo unspecified)	9	/	-5	91*	-30	2.1µM*
Cc1c(N=C2C=CC(=O)c3ccccc32)c(=O)n(-c2ccccc2)n1C	-5	/	0	35*	12	-44%
C[C@H](CO)N1C[C@H](C)[C@H](CN(C)C(=O)Nc2ccc(C(F)(F)F)cc2)Oc2ccc(NC(=O)CCC(F)(F)F)cc2CC1=O	/	2	/	/	/	/
SMILES	dFosB activator	RAD54 branch	S100A4 MyoIIA	MLL AF4-AF9 inh	RAD52 anneal inh	AlphaScreen intf
CN(CCc1ccccc1)C(=O)c1ccc(NC(=O)Cc2cccc(NC(=O)C3CCN(C(=O)C4CCC4)CC3)c2)cc1	-20	-5	6	2	-37	/
CCC(=O)N1C[C@@H](C)[C@@H](OC)CN(C)C(=O)c2cc(NC(=O)Nc3cccc(F)c3)ccc2OC[C@H]1C	/	-10	-6	10	-2	/
COc1ccc(-c2cc(-c3cccs3)c(C#N)c(SCC(=O)NCc3ccccc3)n2)cc1	11	3	/	/	/	/
O=C(NNC(=O)c1ccccc1O)c1cc2ccccc2o1	-10	-3	3	3	-11	/
CN(C)c1ccc(C(CNC(=O)c2ccccc2)c2c[nH]c3ccccc23)cc1 (stereo unspecified)	0	/	-5	29*	2	-27%
CCOc1ccc(NCc2cccn2-c2nnc(N3CCC(C(=O)NCCCN4C(C)CCCC4C)CC3)s2)cc1 (stereo unspecified)	-4	16	19	51*	64*	11µM*
COc1ccc2c3c(n(C)c2c1)[C@@H](CO)N(C(=O)Cc1ccccc1)CC31CN(C(=O)Cc2ccccc2)C1	/	/	3	0	-50	/
C[C@H](CO)N1C[C@H](C)[C@H](CN(C)Cc2ccc(Cl)c(Cl)c2)OCCCC[C@H](C)Oc2ccc(NC(=O)Nc3ccc(F)cc3)cc2C1=O	/	-6	-2	1	-7	/
COc1ccccc1C(CCNCc1ccc(N(C)C)cc1)c1ccc(OC(C)C)cc1 (stereo unspecified)	6	-15	-7	74*	-17	2.9µM*
CC(=O)OCCNc1cc(N2CCN(C)CC2)c2noc3c2c1C(=O)c1ccccc1-3	-14	-24	-58	86*	i	8.6µM*
N#CNC(=Nc1cccc(Cl)c1)Oc1ccccc1	-3	0	-8	1	-17	/
COc1cc(N(C)C)ccc1C=c1c2ccccc2n2c1cc(-c1ccccc1)[n+]2C	234*	/	?	84*	45	2.1µM*
COc1ccc(-c2ccc3c(c2)O[C@@H](CN(C)CC2CCOCC2)[C@@H](C)CN([C@H](C)CO)S3(=O)=O)cc1	/	-3	0	7	-2	/
CC(C)C1CC(CCNCc2ccc(N(C)C)cc2)(c2ccccc2)CCO1 (stereo unspecified)	0	-7	-1	39*	7	8.6µM*
CN1CCN(C(c2ccc(C(F)(F)F)cc2)c2ccc3cccnc3c2O)CC1 (stereo unspecified)	/	/	-21	85*	13	2.4µM*
O=C(C1CCCC1)N1CC(=O)N2[C@H](CO)[C@@H](c3ccc(Br)cc3)[C@@H]2C1	/	/	-22	-4	9	/
COc1ccc(CN(C)C[C@H]2Oc3c(NS(=O)(=O)c4ccc(F)cc4)cccc3C(=O)N([C@@H](C)CO)C[C@H]2C)cc1	/	0	11	0	-2	/
O=C(CCN1CCCCC1)NCC[C@@H]1CC[C@@H](NC(=O)Cc2cccnc2)[C@H](CO)O1	/	0	-49	1	-8	/
